Experimental data: ChEMBL document CHEMBL4346653, “A2B Adenosine Receptor Antagonists with Picomolar Potency” (J Med Chem, 2019)

What was measured:
[1] = biological target: T1, Adenosine receptor A1 (Homo sapiens, UniProt P30542); assay: Displacement of [3H]CCPA from recombinant human A1 adenosine receptor expressed in CHO cell membranes measured after 90 mins in presence of adenosine deaminase by liquid scintillation counting method
T1 sequence (P30542 whole entry): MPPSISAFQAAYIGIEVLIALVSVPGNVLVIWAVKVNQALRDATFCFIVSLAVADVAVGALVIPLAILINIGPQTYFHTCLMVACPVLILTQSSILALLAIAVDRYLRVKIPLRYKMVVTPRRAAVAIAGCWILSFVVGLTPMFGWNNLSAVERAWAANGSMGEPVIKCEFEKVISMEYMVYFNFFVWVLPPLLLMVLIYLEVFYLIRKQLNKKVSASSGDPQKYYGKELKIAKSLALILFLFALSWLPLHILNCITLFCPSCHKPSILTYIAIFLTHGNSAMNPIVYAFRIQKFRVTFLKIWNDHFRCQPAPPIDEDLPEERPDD
Method in brief: (§1)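 Competition binding on membranes of cells recombinantly expressing the human receptor (CHO or HEK cells), with tritiated radioligand per subtype: [3H]PSB-603 for A2B, [3H]MSX-2 for A2A, [3H]CCPA for A1, [3H]PSB-11 for A3. Ki ± SEM from n = 3, some from extrapolated curves. Weak binders are reported as % inhibition of radioligand binding at 1 μM.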

[2] = biological target: T2, Adenosine receptor A3 (Homo sapiens) (UniProt P0DMS8); assay: Displacement of [3H]PSB-11 from recombinant human A3 adenosine receptor expressed in CHO cell membranes at 1 uM measured after 45 mins in presence of adenosine deaminase by liquid scintillation counting method relative to control
T2 sequence (whole entry): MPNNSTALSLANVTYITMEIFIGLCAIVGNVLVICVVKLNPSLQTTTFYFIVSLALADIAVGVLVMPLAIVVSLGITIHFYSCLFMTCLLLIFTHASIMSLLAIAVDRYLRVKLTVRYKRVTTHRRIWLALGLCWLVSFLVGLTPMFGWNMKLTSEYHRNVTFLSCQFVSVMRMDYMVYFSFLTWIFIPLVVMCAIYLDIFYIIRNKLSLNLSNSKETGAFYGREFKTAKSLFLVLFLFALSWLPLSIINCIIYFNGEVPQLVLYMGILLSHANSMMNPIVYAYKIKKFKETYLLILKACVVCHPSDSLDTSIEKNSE
Method in brief: (§2)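 Single-point competition binding at human AR subtype membranes, each against its own tritiated radioligand. The test compound is given at 1 μM, and the result is reported as percent inhibition of radioligand binding. The radioligand-specific footnotes give n = 3.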

[3] = biological target: Adenosine receptor A2a (Homo sapiens, UniProt P29274); assay: Displacement of [3H]MSX-2 from recombinant human A2A adenosine receptor expressed in CHO cell membranes measured after 30 mins in presence of adenosine deaminase by liquid scintillation counting method; method in brief: as §1
[4] = biological target: T3, Adenosine receptor A2b (Homo sapiens, UniProt P29275); assay: Displacement of [3H]PSB-603 from recombinant human A2B adenosine receptor expressed in CHO cell membranes measured after 75 mins in presence of adenosine deaminase by liquid scintillation counting method; method in brief: as §1
T3 sequence (P29275 whole entry): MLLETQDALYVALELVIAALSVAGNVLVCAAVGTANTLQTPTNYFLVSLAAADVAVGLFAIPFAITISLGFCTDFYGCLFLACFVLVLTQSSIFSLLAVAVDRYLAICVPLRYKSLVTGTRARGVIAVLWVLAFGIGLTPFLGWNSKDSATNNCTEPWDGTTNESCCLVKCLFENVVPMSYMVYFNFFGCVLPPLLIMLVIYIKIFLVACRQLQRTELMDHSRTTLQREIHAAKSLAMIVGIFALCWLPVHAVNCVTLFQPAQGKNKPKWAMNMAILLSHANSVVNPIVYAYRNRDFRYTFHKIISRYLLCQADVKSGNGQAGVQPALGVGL

[5] = organism: Homo sapiens; assay: Selectivity index, ratio of Ki for displacement of [3H]MSX-2 from recombinant human A2A adenosine receptor expressed in CHO cell membranes to Ki for displacement of [3H]PSB-603 from recombinant human A2B adenosine receptor expressed in CHO cell membranes
[6] = biological target: T4, Adenosine receptor A3 (Homo sapiens, UniProt P0DMS8); assay: Displacement of [3H]PSB-11 from recombinant human A3 adenosine receptor expressed in CHO cell membranes measured after 45 mins in presence of adenosine deaminase by liquid scintillation counting method; method in brief: as §1
T4 sequence (P0DMS8 whole entry): T2 sequence (whole entry)

[7] = biological target: T5, Adenosine receptor A1 (Homo sapiens) (UniProt P30542); assay: Displacement of [3H]CCPA from recombinant human A1 adenosine receptor expressed in CHO cell membranes at 1 uM measured after 90 mins in presence of adenosine deaminase by liquid scintillation counting method relative to control; method in brief: as §2
T5 sequence (whole entry): T1 sequence (P30542 whole entry)

Adenosine receptor A2a, sequence (P29274 whole entry): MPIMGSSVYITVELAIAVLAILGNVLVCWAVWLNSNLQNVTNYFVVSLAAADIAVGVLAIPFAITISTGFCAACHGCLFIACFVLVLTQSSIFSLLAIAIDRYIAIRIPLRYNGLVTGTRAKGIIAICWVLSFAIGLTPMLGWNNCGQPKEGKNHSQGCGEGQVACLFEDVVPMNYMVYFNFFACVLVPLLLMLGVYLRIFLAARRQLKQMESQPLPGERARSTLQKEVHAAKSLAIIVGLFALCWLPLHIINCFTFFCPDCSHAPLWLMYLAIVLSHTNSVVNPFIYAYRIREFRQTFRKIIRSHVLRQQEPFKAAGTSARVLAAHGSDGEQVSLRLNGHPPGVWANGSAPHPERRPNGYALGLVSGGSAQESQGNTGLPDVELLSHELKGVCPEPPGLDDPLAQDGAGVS

Compound | Ki [1] [nM] | inhibition [2] [%] | Ki [3] [nM] | Ki [4] [nM] | Ratio Ki [5] | Ki [6] [nM] | inhibition [7] [%]
CCCn1c(=O)[nH]c2nc(-c3ccc(S(=O)(=O)N4CCN(c5ccccc5C)CC4)cc3)[nH]c2c1=O | 419 | 25 | 140 | 0.432 | 320 | > 1000 | –
CCCn1c(=O)[nH]c2nc(-c3ccc(S(=O)(=O)N4CCN(c5ccc(Cl)c(OC)c5)CC4)cc3)[nH]c2c1=O | 535 | 46 | 35.3 | 0.215 | 160 | > 1000 | –
CCCn1c(=O)[nH]c2nc(-c3ccc(S(=O)(=O)N4CCN(C(=O)c5ccccc5)CC4)cc3)[nH]c2c1=O | > 1000 | 26 | 143 | 5.69 | 30 | > 1000 | 15
CCCn1c(=O)[nH]c2nc(-c3ccc(S(=O)(=O)N4CCN(c5ccccc5)C(C)C4)cc3)[nH]c2c1=O (stereo not drawn) | > 1000 | -2 | 293 | 7.15 | 40 | > 1000 | 15
CCCn1c(=O)c2[nH]c(-c3ccc(S(=O)(=O)N4CCN(c5ccc(Cl)cc5)CC4)cc3)nc2n(CC)c1=O | > 1000 | 28 | 322 | 4.31 | 75 | > 1000 | 24
CCCn1c(=O)[nH]c2nc(-c3ccc(S(=O)(=O)N4CCN(c5ccccc5)CC4)cc3)[nH]c2c1=O | 364 | 27 | 122 | 0.643 | 190 | > 1000 | –
CCCn1c(=O)[nH]c2nc(-c3ccc(S(=O)(=O)N4CCN(Cc5ccc(F)c(OC)c5)CC4)cc3)[nH]c2c1=O | > 1000 | -5 | 135 | 0.629 | 220 | > 1000 | 25
CCCn1c(=O)[nH]c2nc(-c3ccc(S(=O)(=O)N4CCN(c5ccccc5Br)CC4)cc3)[nH]c2c1=O | > 1000 | 20 | 89.5 | 0.137 | 650 | > 1000 | 28
CCCn1c(=O)[nH]c2nc(-c3ccc(S(=O)(=O)N(C)C)cc3)[nH]c2c1=O | 190 | – | 52.7 | 18.6 | 3 | 1220 | –
CCCn1c(=O)[nH]c2nc(-c3ccc(S(=O)(=O)N4CCN(Cc5ccc(Br)cc5)CC4)cc3)[nH]c2c1=O | > 1000 | 28 | 77.8 | 0.153 | 510 | > 1000 | 31
CCCn1c(=O)[nH]c2nc(-c3ccc(S(=O)(=O)N4CCN(c5ccc(O)cc5)CC4)cc3)[nH]c2c1=O | 356 | 21 | 96.7 | 4.3 | 20 | > 1000 | –
CCCn1c(=O)[nH]c2nc(-c3ccc(S(=O)(=O)N4CCN(c5cccc(OC)c5)CC4)cc3)[nH]c2c1=O | > 1000 | -1 | 197 | 0.616 | 320 | > 1000 | -3
CCCn1c(=O)[nH]c2nc(-c3ccc(S(=O)(=O)N4CCN(c5ccc(F)cc5)CC4)cc3)[nH]c2c1=O | > 1000 | 38 | 108 | 0.644 | 170 | > 1000 | 14
CCCn1c(=O)[nH]c2nc(-c3ccc(S(=O)(=O)N4CCN(Cc5cccc(OC)c5)CC4)cc3)[nH]c2c1=O | 205 | 27 | 131 | 1.28 | 100 | > 1000 | –
CCCn1c(=O)[nH]c2nc(-c3ccc(S(=O)(=O)N4CCN(Cc5ccc(OCCOCCOC)cc5)CC4)cc3)[nH]c2c1=O | 1010 | 30 | 314 | 7.02 | 50 | > 1000 | –
CCCn1c(=O)[nH]c2nc(-c3ccc(S(=O)(=O)N(C)CCc4ccccc4)cc3)[nH]c2c1=O | 1040 | 4 | 357 | 1.69 | 210 | > 1000 | –
CCCn1c(=O)[nH]c2nc(-c3ccc(S(=O)(=O)N4CCN(C)CC4)cc3)[nH]c2c1=O | 334 | 7 | 140 | 48.2 | 3 | > 1000 | –
CCCn1c(=O)[nH]c2nc(-c3ccc(S(=O)(=O)N4CCN(Cc5cccc(C)c5)CC4)cc3)[nH]c2c1=O | 795 | 17 | 189 | 0.397 | 480 | > 1000 | –
CCCn1c(=O)[nH]c2nc(-c3ccc(S(=O)(=O)N4CCN(Cc5ccc(OC)c(F)c5)CC4)cc3)[nH]c2c1=O | > 1000 | 15 | 245 | 0.894 | 270 | > 1000 | 24
CCCn1c(=O)[nH]c2nc(-c3ccc(S(=O)(=O)N4CCN(Cc5cc(F)cc(OC)c5)CC4)cc3)[nH]c2c1=O | > 1000 | 12 | 160 | 1.02 | 160 | > 1000 | 31
CCCn1c(=O)[nH]c2nc(-c3ccc(S(=O)(=O)N4CCN(c5ccccc5Cl)CC4)cc3)[nH]c2c1=O | > 1000 | 32 | 204 | 0.403 | 510 | > 1000 | 25
CCCn1c(=O)[nH]c2nc(-c3ccc(S(=O)(=O)N4CCN(c5ccc(O)c(Cl)c5)CC4)cc3)[nH]c2c1=O | > 1000 | 41 | 93.8 | 3.55 | > 30 | > 1000 | 37
CCCn1c(=O)[nH]c2nc(-c3ccc(S(=O)(=O)N4CCN(c5ccc(Cl)c(O)c5)CC4)cc3)[nH]c2c1=O | 113 | 31 | 40.7 | 0.421 | 100 | > 1000 | –
CCCn1c(=O)[nH]c2nc(-c3ccc(S(=O)(=O)N4CCN(Cc5ccc(OCCO)cc5)CC4)cc3)[nH]c2c1=O | 560 | 17 | 241 | 12.2 | 20 | > 1000 | –
CCCn1c(=O)[nH]c2nc(-c3ccc(S(=O)(=O)N4CCN(c5ccc(OCCO)cc5)CC4)cc3)[nH]c2c1=O | > 1000 | 23 | 168 | 6.08 | 30 | > 1000 | 24
CCCn1c(=O)[nH]c2nc(-c3ccc(S(=O)(=O)N4CCN(Cc5ccc(N=[N+]=[N-])cc5)CC4)cc3)[nH]c2c1=O | 492 | 32 | 208 | 0.244 | 850 | > 1000 | –
